Only some compounds are listed: those with a hit (about 2.2% of all), similar ones and a draw of the others.
NR2E3 ag-1: agonists of human NR2E3 nuclear receptor; Q9Y5X4; inhibition of corepressor binding, % at 3.98 µM; 360,000 compounds, 0.35% hits; CHO-S Gal4-NCOR/VP16-NR2E3 two-hybrid, luciferase; AID 602229;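 active means inhibition above the mean of all tested compounds plus 3 SD, cut at about 70% in these data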;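 further: 0% = DMSO with NR2E3 transfected cells and 100% = cells lacking NR2E3 construct; higher means lower luciferase signal from less NR2E3 corepressor binding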
GalR3 antag: blocks the human galanin receptor 3; O60755; HEK293 GalR3-CNG cAMP membrane potential fluorescence; galR3 body fused to GalR1 C-terminus; inhibition, % at 3 µM; 360,000 compounds, 0.44% hits; AID 651719;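 active means inhibition above the screen-wide average plus 3 SD, cut at about 13% in these data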;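 further: forskolin and galanin both at EC90 stimulate the cells; cAMP rise reported by CNG channel membrane potential dye signal; 0% = forskolin plus galanin with DMSO and 100% = forskolin alone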
NR2E3 ag-2: agonists of human nuclear receptor NR2E3; inhibition of corepressor binding, % at 4.78 µM; 320,000 compounds, 0.12% hits; GST-NR2E3/biotin-RetCOR TR-FRET, 1536-well; AID 2300;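 active means percent inhibition above the cutoff of mean plus 3 SD of all tested compounds, set per screening campaign, cut at about 20% in these data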;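 further: 0% = DMSO wells and 100% = biotin wells as full block of FRET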
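Material – GST-tagged NR2E3 plus biotinylated RetCOR corepressor · Quantity – NR2E3 fusion 1.35 nM · Times – 5 h incubation at 4 °C · Medium – pH 7.5 Tris-based buffer · Technique – TR-FRET, Eu(K)-anti-GST donor, streptavidin-D2 acceptor, ex 340, em 617/671 nm · Benchmarks – high control biotin, low control 0.6% DMSO · Format – 1536-well plates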
SMARCA2 activ: SMARCA2 function activation, primary screen. AID 652017. 370,000 compounds, 1% hits. MG213 cells, MMTV-luciferase reporter, dexamethasone, overnight. activation, % at 9.1 µM; in the data active means activation above about 7.8%;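 further: 0% = vehicle wells and 100% = reference activator wells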
NR2F2 inh: inhibitors of human COUP-TFII (NR2F2); P24468; 370,000 compounds, 0.7% hits; inhibition, % at 8.6 µM; HEK293T NGFI-A luciferase reporter, luminescence;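 active means inhibition above a per-plate cutoff, mean inhibition of test wells between control levels plus 3 SD, cut at about 38% in these data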;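 further: cells cotransfected with COUP-TFII expression vector driving the NGFI-A reporter; 0% = median of COUP-TF2 test wells and 100% = reporter-only cells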
Target sequence (P24468 whole entry, looked up): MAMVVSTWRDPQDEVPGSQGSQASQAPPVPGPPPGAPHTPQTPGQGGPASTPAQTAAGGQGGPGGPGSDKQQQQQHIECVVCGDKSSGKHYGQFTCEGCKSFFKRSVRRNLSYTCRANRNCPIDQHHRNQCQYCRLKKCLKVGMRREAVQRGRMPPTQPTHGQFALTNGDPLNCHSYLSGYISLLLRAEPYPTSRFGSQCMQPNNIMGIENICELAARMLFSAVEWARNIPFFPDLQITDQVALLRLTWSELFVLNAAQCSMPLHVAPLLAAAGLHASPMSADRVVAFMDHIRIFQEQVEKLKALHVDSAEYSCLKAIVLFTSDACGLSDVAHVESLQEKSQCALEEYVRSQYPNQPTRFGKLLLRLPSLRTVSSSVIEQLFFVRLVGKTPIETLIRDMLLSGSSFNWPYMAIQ
SMARCA2 conf: confirmation of SMARCA2 (BRM) function activators | shares compounds with SMARCA2 activ | MG213 cells, MMTV-luciferase with dexamethasone, luminescence, overnight; MG213 cells expressing E1A, Rb sequestered; DMSO wells 0%, reference activator 100% | activation, % at 9.1 µM | 3,500 compounds, 30% hits;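 active means activation above its plate's cutoff, the mean activation of tested wells plus 3 SD, cut at about 7.9% in these data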
GAL4-VP16 Luc: activates GAL4-VP16 luciferase, flagging SMARCA2 activator hits; shares compounds with SMARCA2 activ; HEK293 GAL4-VP16 pG5luc reporter, luciferase luminescence; scaled: DMSO wells 0%, SAHA wells 100%; activation, % at 9.1 µM; 3,500 compounds, 41% hits;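 active means activation above the solvent-only control well mean plus 3 SD, averaged across control plates, cut at about 5.2% in these data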
Active calls of the source: *; . = no result shown.

SMILES | NR2E3 ag-1 | GalR3 antag | NR2E3 ag-2 | SMARCA2 activ | NR2F2 inh | SMARCA2 conf | GAL4-VP16 Luc
Cc1ccc(NC(=S)N(CCCN2CCCC(C)C2)Cc2ccco2)cc1C (stereo not drawn) | 0 | -3 | 2 | 9.2* | -12 | -1 | 1
Cc1ccc2nc(N3C(=O)C(O)=C(C(=O)c4ccco4)C3c3cccs3)sc2c1 (stereo not drawn) | -84 | -6 | 12 | 12* | -35 | 2 | 10*
O=C(COc1ccccc1)NCCSc1ccccc1 | -103 | -2 | -3 | 9.4* | -22 | 10* | 7.7*
Cc1csc2c(=O)sc(NC(=O)c3ccc(F)cc3Cl)nc12 | 30 | 0 | 4 | 11* | 11 | -6 | 0
Cc1nc(CS(=O)(=O)c2ccc(Cl)cc2)cc(Sc2ccccc2Cl)n1 | -24 | -4 | 5 | 2 | -13 | . | .
CSc1ccccc1OCc1cc(C(=O)N2CCSCC2)no1 | -122 | -4 | 1 | 13* | -13 | 9.6* | 10*
COC(=O)[C@]12C[C@H](CC(=O)N3CCCCC3)C(=O)N(Cc3ccccc3)C1=C[C@H](C1CCCC1)O[C@@H]2C | . | -5 | . | -6 | 11 | . | .
CC(C)C(Cl)=NOC(=O)Nc1ccc(S(N)(=O)=O)cc1 | -17 | -2 | . | 47* | -8 | -13 | 0
C=CCN1C(=O)[C@@H](CC(=O)NCc2ccccc2)[C@]2(C(=O)OCC)CCCCC/C=C/12 | . | . | . | -2 | -14 | . | .
Cn1ccc(C(=O)N/N=C/c2ccccc2[N+](=O)[O-])n1 | -77 | -2 | 1 | 8.2* | -24 | 8 | 5
CCN=C1S/C(=C\c2cn(CC(=O)NCc3ccco3)c3ccccc23)C(=O)N1CC | 7 | -1 | 0 | 8.1* | 7 | 9.9* | 4
COC(=O)C1CN(Cc2cn(CCOC(C)=O)nn2)CCS(=O)(=O)N1Cc1ccc(C)cc1 (stereo not drawn) | . | . | . | 0 | 6 | . | .
CC1(C)C(=O)Nc2ccccc2N1C(=O)Cn1ncc(Cl)c(Cl)c1=O | -11 | -4 | -4 | 19* | 7 | 23* | 0
O=C(NCCCc1ccccc1)OC1CC2CC1[C@H]1CCCCN1[C@H]2Cc1ccccc1 (stereo partly drawn) | . | . | . | 0 | -3 | . | .
Cn1nc([N+](=O)[O-])nc1S(C)(=O)=O | -14 | -6 | . | 52* | -22 | 49* | 0
CCOC(=O)C1CCCCN1C(=O)c1oc2c(Cl)cc(C)cc2c1C (stereo not drawn) | 13 | 0 | -2 | 3 | 10 | . | .
Fc1cccc(-c2cc3nc4c(c(N5CCOCC5)n3n2)CCCC4)c1 | -71 | -1 | -1 | 9.4* | -34 | 5 | 0
CCNC(=S)NNC(=O)c1ccccc1Cl | -13 | -8 | 0 | 8.2* | 7 | 6 | 0
CCOC(=O)c1ccc(/C=C2/C=C(c3ccccc3)N(c3ccc(Cl)c(C(=O)O)c3)C2=O)cc1 | 2 | -8 | -2 | 12* | -16 | -2 | -1
CCOc1ccc(/C=N/N(C)c2ccccc2)cc1OC | -151 | 1 | 0 | 8.5* | -17 | 8.1* | 12*
CC(C)NC1CCC(Nc2ccnc3cc(Cl)ccc23)CC1 (stereo not drawn) | 5 | -2 | . | 3 | 13 | . | .
COC(=O)[C@H](C(C)C)N(CCCc1cn(CC2CCCCC2)nn1)S(=O)(=O)c1ccccc1Br | . | . | . | -3 | 24 | . | .
CC(C)NC(=O)N[C@@H]1C[C@@H]2O[C@@H](CO)CC[C@@H]2O[C@@H]1CCc1ccc(-c2ccccc2F)cc1 | . | . | . | -4 | -1 | . | .
CC(=O)NC1C(=O)N=C(SCC(=O)NCc2ccccc2)NC1=O (stereo not drawn) | 3 | -3 | 6 | 10* | 0 | -1 | 2
COC(=O)C1CCCN(C(=O)C2CCN(S(=O)(=O)c3cccc4cccnc34)CC2)C1 (stereo not drawn) | . | . | . | -5 | -43 | . | .
COc1ccc2oc(C(=O)OCC(=O)N3CCCCC3C)c(C)c2c1 (stereo not drawn) | -37 | -4 | . | 8.4* | -21 | 7 | 2
COc1cc(O)c([C@@H](CC(=O)N2CC(C)CC(C)C2)c2ccc3c(c2)OCO3)c(OC)c1 (stereo partly drawn) | . | . | . | . | 36 | . | .
Cc1cc(C(=O)O)c(C)o1 | . | . | . | 0 | -17 | . | .
